Records with an inconclusive call do not appear.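 The calls were made as follows, unless noted: active = viability increase at or above a cutoff of the median across tested compounds plus 3 SD (cut at about 8.5% in these data, passing the limit was not always enough); inconclusive = some gains above the cutoff, reason not given; inactive = the rest.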
Legend:
[1] = S. cerevisiae growth inhibition in permissive medium (OD615), pilot counter-assay for S. cerevisiae lifespan shortening project, permissive growth control (AID 705;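 active = growth inhibition above 25% in both replicates, a cutoff set 3 SD above the mean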); conditions: OD615, 24 h, at 10 µM, stronger effect = higher value
How it was run: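 Timing: 24 h exposure, 30 °C / Material: Saccharomyces cerevisiae strain carrying genetically modified DeaD replicative-lifespan system / Signal: OD at 615 nm / Compound: 10 µM single dose, 0.25% DMSO / Medium: SC raffinose/galactose permissive medium / Evaluation: reduction in yeast growth (OD615)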

[2] = S. cerevisiae growth inhibition in restrictive medium, OD615, pilot screen, restrictive growth control, yeast lifespan reduction project (AID 706;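 active = growth inhibition above a set limit, 3 SD over mean compound inhibition, in both replicates, cut at about 43% in these data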;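 also: modified DeaD lifespan yeast strain shifted to restrictive glucose medium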); conditions: OD615, 48 h, at 10 µM, stronger effect = higher value
How it was run: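 System: Engineered S. cerevisiae DeaD strain | Detection: OD615 | Buffer or medium: CSMM-D glucose medium | Doses: 10 µM compound, 0.25% DMSO | Timing: 4 h pre-growth plus 48 h compound exposure, 30 °C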

[3] = doxorubicin toxicity protection in MRP-1 cells – H69AR cells, CellTiter-Glo, duplicate, MRP-1 activator project, pilot screen (AID 807); conditions: H69AR viability with doxorubicin, CellTiter-Glo luminescence; at 10 µM; stronger effect = higher value;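 also: compound pretreatment 18-22 h then 72 h combined with doxorubicin; 0% = doxorubicin alone and 100% = vehicle without doxorubicin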
[4] = viability of HCT116 without oncogenic beta-catenin – human colon tumor cells, pilot screen (AID 823;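 active = cell viability at or below a set limit in both duplicate runs, the limit being the all-compound median minus 4 SD, cut at about 23% in these data, passing the limit was not always enough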;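 also: 0% = wells killed by 20 µM Hyamine and 100% = untreated DMSO cell wells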); conditions: HCT116 beta-catenin knockout viability, CellTiter-Glo, 60 h; at 10 µM; stronger effect = lower value
[5] = viability of PTEN-null HCT116 cells – cell-based, HCT116 clonal line, CellTiter-Glo, pilot screen (AID 824;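 active = viability at or below 27.92% in each of two runs, the all-compound median minus 4 SD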;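 also: 0% = 20 µM Hyamine control and 100% = vehicle cell control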); conditions: HCT116 PTEN-deleted viability, 60 h, at 10 µM, stronger effect = lower value
[6] = RAM pathway blockade in budding yeast – dse1pr::URA3 reporter, 5-FOA selection, pilot screen (AID 869;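 active = inhibition over a set limit, the all-compound mean plus 3 SD, in both replicate runs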;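 also: 0% = DMSO wells with no growth and 100% = 10 µM 1-NA-PP1 with full growth; RAM network block rescues cells from 5-FOA so hits raise OD615 growth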); conditions: S. cerevisiae dse1pr::URA3 5-FOA growth, OD615, 2 d; at 10 µM; stronger effect = higher value; strain carries analog-sensitive mutant Cbk1 kinase
[7] = RAM signaling pathway blockade in yeast – S. cerevisiae, Pdr1DBD-CYC8 efflux-inhibited sensitized strain, primary screen (AID 1298;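 active = RAM network inhibition above 8.4% in each of two replicates, 3 SD over the compound average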;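 also: 0% = DMSO untreated cells without growth and 100% = 10 µM 1-NA-PP1 full growth; higher means more yeast growth rescued from 5-FOA killing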); conditions: S. cerevisiae cbk1-as DSE1-URA3 strain, 5-FOA growth OD615, 2 d; at 50 µM; stronger effect = higher value

C(=C\c1ccccc1)/CSc1nnc(-c2cccnc2)o1
inactive: growth inhibition [1] 8.71% | growth inhibition [2] 32.7% | viability increase [3] 0.3% | viability [4] 99.9% | viability [5] 93.1% | inhibition [6] 0.04% | RAM network inhibition [7] 0.25%

COC(=O)C1=C(C)Nc2ccc(C)cc2S1
inactive: growth inhibition [1] 14.1% | growth inhibition [2] 29.2% | viability increase [3] -2.27% | viability [4] 98.8% | viability [5] 100% | inhibition [6] 1.25% | RAM network inhibition [7] 3.11%

COCCOC(=O)C1=C(C)NC2=C(C(=O)CCC2)C1c1ccc2c(c1)OCO2 (stereo unspecified)
inactive: growth inhibition [1] -3.56% | growth inhibition [2] -17.8% | viability increase [3] -2.23% | viability [4] 93.9% | viability [5] 93% | inhibition [6] 1.08% | RAM network inhibition [7] 0.14%

C=CCn1cc(C(=O)NCCCOC)c(=O)c2cc(S(=O)(=O)N3CCC(C)CC3)ccc21
inactive: growth inhibition [1] -10.6% | growth inhibition [2] -19.6% | viability increase [3] -3.54% | viability [4] 96.7% | viability [5] 87% | inhibition [6] 1.56% | RAM network inhibition [7] -0.52%

O=C(COc1cccc2ccccc12)N1CCN(c2ccccc2)CC1
inactive: growth inhibition [1] -6.48% | growth inhibition [2] -22% | viability increase [3] 1.21% | viability [4] 90.8% | viability [5] 89% | inhibition [6] 2.06% | RAM network inhibition [7] 11.7%

C=CCn1c(C(C)NC(=O)C(C)(C)C)nc2ccccc21 (stereo unspecified)
inactive: growth inhibition [1] -9.47% | growth inhibition [2] -11.3% | viability increase [3] 1.33% | viability [4] 94.8% | viability [5] 95.5% | inhibition [6] 1.41% | RAM network inhibition [7] 0.71%

Cc1cc(=O)oc(C)c1C(=O)N1CCc2c([nH]c3ccccc23)C1C(C)C (stereo unspecified)
inactive: growth inhibition [1] 3.99% | growth inhibition [2] 3.98% | viability increase [3] -5% | viability [4] 94.9% | viability [5] 89.4% | inhibition [6] 1.1% | RAM network inhibition [7] 4.47%

CCc1c(C)nc(SCCOc2ccc(OC)cc2)[nH]c1=O
inactive: growth inhibition [1] -12.6% | growth inhibition [2] -9.17% | viability increase [3] -0.04% | viability [4] 108% | viability [5] 93.9% | inhibition [6] -0.015% | RAM network inhibition [7] 1.64%

CCOC(=O)N1CCN(C(=O)C(C)(C)Oc2ccc(Cl)cc2)CC1
inactive: growth inhibition [1] -8.16% | growth inhibition [2] -2.48% | viability increase [3] -1.61% | viability [4] 93% | viability [5] 96.1% | inhibition [6] 0.28% | RAM network inhibition [7] 3.09%

O=C(Cn1c(NCCCO)nc2ccccc21)c1cccs1
inactive: growth inhibition [1] -5.45% | growth inhibition [2] -2.54% | viability increase [3] -1.98% | viability [4] 110% | viability [5] 91.7% | inhibition [6] 2.46% | RAM network inhibition [7] 0.62%

Cn1c(SCC(=O)N2CCCCCC2)nc2c([nH]c3ccccc32)c1=O
inactive: growth inhibition [1] -14.3% | growth inhibition [2] -27.8% | viability increase [3] -5.85% | viability [4] 89% | viability [5] 86.7% | inhibition [6] 3.46% | RAM network inhibition [7] 8.37%

CCOC(=O)CSC1=C(C#N)C(c2ccccc2Cl)C(C(=O)OC)C(=O)N1 (stereo unspecified)
inactive: growth inhibition [1] -8.45% | growth inhibition [2] -0.68% | viability increase [3] -0.9% | viability [4] 90.3% | viability [5] 91.8% | inhibition [6] 0.14% | RAM network inhibition [7] 2.05%

COC(=O)NCC(c1cccnc1)N1CCN(c2ccccc2)CC1 (stereo unspecified)
inactive: growth inhibition [1] -3.09% | growth inhibition [2] -0.34% | viability increase [3] 0.41% | viability [4] 91.3% | viability [5] 96.8% | inhibition [6] 0.355% | RAM network inhibition [7] -1.35%

Cn1c(Cn2c(=O)sc3ccccc32)nnc1SCC(=O)N1CCOCC1
inactive: growth inhibition [1] -13.2% | growth inhibition [2] -28% | viability increase [3] -1.17% | viability [4] 103% | viability [5] 99.2% | inhibition [6] 2.92% | RAM network inhibition [7] 3.55%

COC(=O)c1c(-c2cccc(OC)c2)csc1N
inactive: growth inhibition [1] -8.46% | growth inhibition [2] 1.4% | viability increase [3] -4.63% | viability [4] 103% | viability [5] 100% | inhibition [6] 1.37% | RAM network inhibition [7] 0.9%

O=C(NC1CCCCCC1)C1C2C=CC3(CN(Cc4cccnc4)C(=O)C13)O2 (stereo unspecified)
inactive: growth inhibition [1] 0.045% | growth inhibition [2] 8.75% | viability increase [3] 0.68% | viability [4] 101% | viability [5] 107% | inhibition [6] 0.18% | RAM network inhibition [7] 1.44%

Cn1ccnc1SCC(=O)Nc1cccc(C(F)(F)F)c1
inactive: growth inhibition [1] 0.76% | growth inhibition [2] 10.5% | viability increase [3] -4.88% | viability [4] 96.4% | viability [5] 96.8% | inhibition [6] 0.71% | RAM network inhibition [7] 4.72%

COC(=O)C1C(=O)C=C(N2CCOCC2)CC1(C)C (stereo unspecified)
inactive: growth inhibition [1] -10.6% | growth inhibition [2] -10.2% | viability increase [3] -0.72% | viability [4] 96.4% | viability [5] 105% | inhibition [6] 0.685% | RAM network inhibition [7] 1.92%

Reference: PubChem BioAssay
